The source of these data is ChEMBL document CHEMBL3526138, “Excretion and metabolism of milnacipran in humans after oral administration of milnacipran hydrochloride” (Drug Metab Dispos, 2012).

In general, Tmax refers to the time at which the peak concentration occurs. The half-life is the time needed for the level to fall by half in the phase considered. One may read the Cmax as the highest concentration seen after dosing. One may read the AUC(0-t) as exposure summed from dosing to a finite time, without extrapolation to infinity. Broadly, the AUC(0-inf) is total exposure, with the tail of the curve extrapolated.

The nature of series [1]: Drug excretion in human urine treated with [14C]-labeled milnacipran hydrochloride at 100 mg, po after 0 to 96 hrs by HPLC analysis. Format: ADME, organism-based. The conditions noted are these: in vivo.
In series [2] the test system is Plasma. In words: Plasma concentration in human treated with [14C]-labeled milnacipran hydrochloride at 100 mg, po measured at 0.5 hrs by HPLC analysis. The conditions noted are these: in vivo. It is filed as ADME, organism-based. The method, boiled down: (§1)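 Single oral 100 mg [14C] milnacipran hydrochloride in healthy men; blood taken into chilled K3EDTA tubes, plasma spun at ≥2,500 g for 10 min at 4°C and stored at -80°C. Pooled timepoint plasma was extracted and run on phenyl-hexyl HPLC, with 0.5-min fractions counted by LSC. Peak concentration = % of chromatogram radioactivity × pool radioactivity (ng equivalent of milnacipran/mL).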

The subject of series [3] is Plasma. In words: Plasma concentration in human treated with [14C]-labeled milnacipran hydrochloride at 100 mg, po measured at 1 hr by HPLC analysis. It is filed as ADME, organism-based. Particulars: in vivo. The method, boiled down:
as §1

Series [4] relates to Plasma. As to the kind of experiment: Plasma concentration in human treated with [14C]-labeled milnacipran hydrochloride at 100 mg, po measured at 1.5 hrs by HPLC analysis. Format: ADME, organism-based. The conditions noted are these: in vivo. The procedure, abridged: as §1
Series [5] deals with Plasma. In words: Plasma concentration in human treated with [14C]-labeled milnacipran hydrochloride at 100 mg, po measured at 2 hrs by HPLC analysis. It is filed as ADME, organism-based. The conditions noted are these: in vivo. The method, boiled down: as §1
The test system of series [6] is Plasma. In words: Plasma concentration in human treated with [14C]-labeled milnacipran hydrochloride at 100 mg, po measured at 3 hrs by HPLC analysis. The conditions noted are these: in vivo. Format: ADME, organism-based. The procedure, abridged: as §1
Series [7] relates to Plasma. As to the kind of experiment: Plasma concentration in human treated with [14C]-labeled milnacipran hydrochloride at 100 mg, po measured at 4 hrs by HPLC analysis. The conditions noted are these: in vivo. Format: ADME, organism-based. The procedure, abridged:
as §1

Series [8] relates to Plasma. As to the kind of experiment: Plasma concentration in human treated with [14C]-labeled milnacipran hydrochloride at 100 mg, po measured at 6 hrs by HPLC analysis. It is filed as ADME, organism-based. The conditions noted are these: in vivo. The procedure, abridged: as §1
Series [9] concerns Plasma. In words: Plasma concentration in human treated with [14C]-labeled milnacipran hydrochloride at 100 mg, po measured at 12 hrs by HPLC analysis. It is filed as ADME, organism-based. The conditions noted are these: in vivo. The procedure, abridged: as §1
Series [10] in a line: Drug excretion in human urine treated with [14C]-labeled milnacipran hydrochloride at 100 mg, po up to 4 hrs by HPLC analysis. Format: ADME, organism-based. The conditions noted are these: in vivo. The method, boiled down: (§2)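 Healthy male subjects, single oral 100 mg [14C] milnacipran hydrochloride (1 μCi/mg) after breakfast; urine pooled by interval and kept at -80°C. Urine injected directly (200 µL) onto phenyl-hexyl HPLC, 35°C, gradient ammonium acetate pH 5/methanol at 1 mL/min, with radioactivity flow detection. Metabolite excretion = net peak radioactivity (% of chromatogram, background-subtracted) × urine radioactivity excreted (% of dose); four subjects without emesis, mean.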

A short description of series [11]: Drug excretion in human urine treated with [14C]-labeled milnacipran hydrochloride at 100 mg, po after 4 to 8 hrs by HPLC analysis. It is filed as ADME, organism-based. The conditions noted are these: in vivo. The method, boiled down:
as §2

The nature of series [12]: Drug excretion in human urine treated with [14C]-labeled milnacipran hydrochloride at 100 mg, po after 8 to 12 hrs by HPLC analysis. Format: ADME, organism-based. Particulars: in vivo. The method, boiled down: as §2
Series [13] is described as follows: Drug excretion in human urine treated with [14C]-labeled milnacipran hydrochloride at 100 mg, po after 12 to 24 hrs by HPLC analysis. The conditions noted are these: in vivo. Format: ADME, organism-based. The method, boiled down:
as §2

Series [14] can be described thus: Drug excretion in human urine treated with [14C]-labeled milnacipran hydrochloride at 100 mg, po after 24 to 48 hrs by HPLC analysis. Format: ADME, organism-based. The conditions noted are these: in vivo. The procedure, abridged: as §2
Series [15] is described as follows: Drug excretion in human urine treated with [14C]-labeled milnacipran hydrochloride at 100 mg, po after 48 to 72 hrs by HPLC analysis. Format: ADME, organism-based. Particulars: in vivo. The procedure, abridged:
as §2

A short description of series [16]: Drug excretion in human urine treated with [14C]-labeled milnacipran hydrochloride at 100 mg, po after 72 to 96 hrs by HPLC analysis. Format: ADME, organism-based. Particulars: in vivo. The method, boiled down:
as §2

Series [17] can be described thus: Retention time in human urine treated with [14C]-labeled milnacipran hydrochloride at 100 mg, po by HPLC analysis. Format: ADME, organism-based. Particulars: in vivo. The procedure, abridged:
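Urine from subjects given oral 100 mg [14C] milnacipran hydrochloride was run on a Luna phenyl-hexyl column (250 x 4.6 mm) with guard column at 35°C. Elution used a gradient of ammonium acetate pH 5/water/methanol at 1 mL/min, with in-line radioactivity flow detection and UV at 220 nm.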

Series [18] is described as follows: Tmax in human. Format: ADME, organism-based. The conditions noted are these: in vivo.
Series [19] in a line: Half life in human plasma. It is filed as ADME, cell-free.
A short description of series [20]: Drug excretion in human urine. Format: ADME. The conditions noted are these: read-out: Drug excretion.
The nature of series [21]: Cmax in human at 100 mg, po by LC-MS/MS analysis. It is filed as ADME, organism-based. On the set-up: dose 100 mg, route oral. Particulars: in vivo. The procedure, abridged: (§3)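 Plasma from healthy males after single oral 100 mg [14C] milnacipran hydrochloride, sampled 0.5–120 h. Unchanged drug quantified by validated LC-MS/MS with [2H10] internal standard, C8 column isocratic formic acid/water/methanol; linear 5–2000 ng/mL, LLOQ 5 ng/mL in 25 µL plasma. Non-compartmental analysis; values below LLOQ set to zero; subjects without emesis.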

Series [22] can be described thus: AUC (0 to t) in human at 100 mg, po by LC-MS/MS analysis. Particulars: plasma. Format: ADME, organism-based. The procedure, abridged: as §3
Series [23] in a line: AUC (0 to infinity) in human at 100 mg, po by LC-MS/MS analysis. It is filed as ADME, organism-based. The arrangement: dose 100 mg, time infinity, route oral. Particulars: plasma. The method, boiled down:
as §3

Series [24] in a line: Tmax in human at 100 mg, po by LC-MS/MS analysis. It is filed as ADME, organism-based. Particulars: in vivo. The method, boiled down: as §3
Series [25] can be described thus: Half life in human at 100 mg, po by LC-MS/MS analysis. Format: ADME, organism-based. The conditions noted are these: in vivo. The procedure, abridged:
as §3

Series [26] can be described thus: Drug excretion in human urine treated with [14C]-labeled milnacipran hydrochloride at 100 mg, po up to 96 hrs by LC-SRM analysis. It is filed as ADME, organism-based. The conditions noted are these: in vivo. The method, boiled down: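 0–96 h urine pool analysed by chiral LC-SRM on Chirobiotic V column, ammonium formate-methanol mobile phase, 1 mL/min, column 20°C. Enantiomer proportion from peak areas corrected by urine standard ratio, multiplied by milnacipran excreted in the pool (% of dose).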

A short description of series [27]: Drug excretion in mouse urine at 100 mg/kg, po. Format: ADME, organism-based. The arrangement: dose 100 mg/kg, route oral. The conditions noted are these: read-out: Drug excretion.
The nature of series [28]: Drug excretion in monkey urine at 60 mg/kg, po. Format: ADME, organism-based, Macaca mulatta. The arrangement: dose 60 mg/kg, route oral. Particulars: rhesus monkey, read-out: Drug excretion.
Series [29] is described as follows: Drug excretion in rat urine at 100 mg/kg, po. Particulars: read-out: Drug excretion. It is filed as ADME, organism-based. The arrangement: dose 100 mg/kg, route oral.

SMILES strings stand for the structures. Where only a bound is given, the exact number is not on record here.

In the case of `CCN(CC)C(=O)[C@@]1(c2ccccc2)C[C@H]1CNC(=O)O[C@@H]1O[C@H](C(=O)O)[C@@H](O)[C@H](O)[C@H]1O`, the Drug excretion in series [1] was determined as 2.14%; in series [10] it was 0.55%; in series [11], 0.64%; in series [12] it was 0.37%; in series [13] it was 0.58%; in series [14], 0.28%. Moreover, the Drug excretion entry in series [15] and in [16] was “Below limit of detection” each time. The Cp with Plasma [2] is below 7.8 ng.Eq/ml; in the series on Plasma [3], below 7.8 ng.Eq/ml; in the series on Plasma [4], below 7.8 ng.Eq/ml; in the series with Plasma [5], below 7.8 ng.Eq/ml; in the series on Plasma [6] it was 16.42 ng.Eq/ml; in the series on Plasma [7], 17.49 ng.Eq/ml. Further, the Cp with Plasma [8] and in the series on Plasma [9] was below 7.8 ng.Eq/ml in each case. The molecule also had a Retention_time in [17] of 24 min.
For `CCN(CC)C(=O)[C@]1(c2ccccc2)C[C@@H]1CNC(=O)O[C@@H]1O[C@H](C(=O)O)[C@@H](O)[C@H](O)[C@H]1O`, the Drug excretion in series [1] was found to be 17.23%; in series [10], 6.26%; in series [11], 5.39%; in series [12], 2.36%; in series [13], 2.36%; in [14] it was 0.76%. Moreover, the Drug excretion in [15] is 0.19%; in series [16], “Below limit of detection”. Further, the Cp in the series on Plasma [2] turned out to be 26.57 ng.Eq/ml; with Plasma [3], 101.66 ng.Eq/ml; in the series with Plasma [4], 161.3 ng.Eq/ml; in the series with Plasma [5] it was 190.14 ng.Eq/ml; with Plasma [6], 195.72 ng.Eq/ml; in the series with Plasma [7], 234.38 ng.Eq/ml. In addition, the Cp in the series with Plasma [8] is 140.79 ng.Eq/ml; in the series with Plasma [9], 50.79 ng.Eq/ml. The molecule further came in with a Retention_time in [17] of 22 min.
Regarding `CCN(CC)C(=O)C1(c2ccccc2)CC1CN` (racemic) [MILNACIPRAN], the Drug excretion in [1] was found to be 54.71%; in series [10], 15.54%; in [11] it was 14.42%; in series [12] it was 7.17%; in [13], 10.87%; in series [14], 5.45%. The Drug excretion in series [15] turned out to be 1.47%; in series [16] it was 0.3%; in series [26], 54.7%. In addition, the time to peak (Tmax) amounted to 2 h in series [18] and 3.5 h in [24]. Besides, the half-life in series [19] was 8 h; in series [25], 8.9 h. Also, the dose excreted in [20] worked out at 50%. In series [21], this molecule came in with a peak concentration (Cmax) of 240 ng/mL. Moreover, the area under the curve AUC(0-t) in series [22] worked out at 2340 ng·h/mL. In addition, the AUC(0-inf) in series [23] is 2770 ng·h/mL. The Cp is 33.92 ng.Eq/ml in the series on Plasma [2]; 83.17 ng.Eq/ml in the series on Plasma [3]; 156.73 ng.Eq/ml in the series with Plasma [4]; 178.93 ng.Eq/ml with Plasma [5]; 208.01 ng.Eq/ml in the series on Plasma [6]; 214.21 ng.Eq/ml in the series with Plasma [7]. Further, the Cp in the series with Plasma [8] stood at 186.82 ng.Eq/ml; in the series with Plasma [9], 87.22 ng.Eq/ml. Besides, in series [17], the Retention_time was determined as 35 min.
`CCN(CC)C(=O)[C@@]1(c2ccccc2)C[C@H]1CN` [LEVOMILNACIPRAN] came in with a Drug excretion in series [26] of 31.2%.
Consider `CCNC(=O)[C@@]1(c2ccccc2)CC1CN` (some centres not stated), for which the Drug excretion in series [1] is listed as 7.73%; in series [10] it was 0.92%; in series [11], 1.35%; in series [12], 1.26%; in series [13] it was 2.06%; in series [14], 1.36%. In addition, the Drug excretion in series [15] was 0.73%; in [16], 0.06%. Besides, the Cp with Plasma [2] is below 7.8 ng.Eq/ml; with Plasma [3], below 7.8 ng.Eq/ml; with Plasma [4], below 7.8 ng.Eq/ml; in the series with Plasma [5], below 7.8 ng.Eq/ml; in the series on Plasma [6] it was 24.6 ng.Eq/ml; in the series with Plasma [7] it was 19.63 ng.Eq/ml. Further, the values for the Cp with Plasma [8] and in the series with Plasma [9] were 23.46 ng.Eq/ml and 13.67 ng.Eq/ml, respectively. Also, the Retention_time in series [17] is given as 11 min.
Turning to `CCN(CC)C(=O)C1(c2ccccc2)CC1CN` (stereo in doubt) [MILNACIPRAN], the Drug excretion in series [26] turned out to be 23.5%.
Regarding `CCN(CC)C(=O)C1(c2ccccc2)CC1CNC(=O)O[C@@H]1O[C@H](C(=O)O)[C@@H](O)[C@H](O)[C@H]1O` (some centres not stated), the dose excreted is 1% in [27], 1.6% in series [28] and 0.1% in [29].
